SMILES strings stand for the structures. pKi: −log10 of the molar value.

A short description of this experiment: Displacement of [125I]IMPY from amyloid beta (1 to 42) aggregate after 2 hrs by gamma counting. The method in brief: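 Competition binding in 1 mL PBS (0.2 M, pH 7.4). Aggregated Aβ1-42 fibrils (60 nM final) with [125I]IMPY and inhibitor at 10^-5 to 10^-10 M, added in ethanol. Nonspecific binding was defined with 1 μM IMPY. Incubated 2 h at 37 °C with shaking, then vacuum-filtered through glass fibre filters and the bound fraction gamma-counted. IC50 was converted to Ki by Cheng-Prusoff; triplicate, mean ± SD.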
Usually pKi stands for −log10 of the Ki, conventionally taken in molar units. Lower therefore signals a high Ki. Turning to `COc1ccc(/C=C/C(=O)/C=C/c2ccc(OC)cc2)cc1`, the pKi was 8.19.
For the compound `CN(C)c1ccc(/C=C2\CCC/C(=C\c3ccc(N(C)C)cc3)C2=O)cc1`, the pKi is 9.00.
To `COc1ccc(/C=C2\CCC/C(=C\c3ccc(OC)cc3)C2=O)cc1` belongs 7.61; to `CN(C)c1ccc(/C=C/C(=O)/C=C/c2cc([N+](=O)[O-])ccc2OCc2ccccc2)cc1`, 7.48; to `CN(C)c1ccc(/C=C/C(=O)/C=C/c2cccc(F)c2)cc1`, 8.92.
With `CN(C)c1ccc(/C=C/C(=O)/C=C/c2ccccc2N)cc1` the figure was 8.08.
To `CN(C)c1ccc(/C=C/C(=O)/C=C/c2ccc(O)cc2)cc1` belongs 8.17; to `COc1cc(/C=C/C(=O)/C=C/c2ccc(N(C)C)cc2)cc(OC)c1`, 8.33.
In the case of `CN(C)c1ccc(/C=C/C(=O)/C=C/c2c(F)cccc2Cl)cc1`, the pKi was 8.04.
With `CN(C)c1ccc(/C=C/C(=O)/C=C/c2c(Cl)cccc2Cl)cc1` the figure was 7.73; with `CN(C)c1ccc(/C=C/C(=O)/C=C/c2ccccc2Cl)cc1`, 9.05; with `COc1ccc(/C=C/C(=O)/C=C/c2ccc(N(C)C)cc2)cc1`, 9.15.
To `CN(C)c1ccc(/C=C/C(=O)/C=C/c2ccccc2[N+](=O)[O-])cc1` belongs 7.73; to `CN(C)c1ccc(/C=C/C(=O)/C=C/c2cccc(Br)c2)cc1`, 8.72; to `CN(C)c1ccc(/C=C/C(=O)/C=C/c2ccc(I)nc2)cc1`, 8.32.
To `O=C(/C=C/c1ccc(Cl)cc1)/C=C/c1ccc(Cl)cc1` belongs 8.05; to `CN(C)c1ccc(/C=C/C(=O)/C=C/c2cc(C(F)(F)F)cc(C(F)(F)F)c2)cc1`, 8.40; to `CN(C)c1ccc(/C=C/C(=O)/C=C/c2ccccc2O)cc1`, 7.55.
On to `CN(C)c1ccc(/C=C/C(=O)/C=C/c2cc(Br)ccc2O)cc1`, for which the negative-log Ki (pKi) is 7.79.
To `CN(C)c1ccc(/C=C/C(=O)/C=C/c2ccc([N+](=O)[O-])cc2)cc1` belongs 8.28.
`O=C(/C=C/c1ccccc1)/C=C/c1ccccc1` gave a pKi of 6.62.
As to `CN(C)c1ccc(/C=C/C(=O)/C=C/c2ccc(OCCF)cc2)cc1`, the negative-log Ki (pKi) was 8.25.
The compound `CN(C)c1ccc(/C=C/C(=O)/C=C/c2ccc(Cl)cc2)cc1` showed a negative logarithm of the Ki (pKi) of 8.96.
To `CN(C)c1ccc(/C=C/C(=O)/C=C/c2cccc(Oc3ccccc3)c2)cc1` belongs 8.42; to `CN(C)c1ccc(/C=C/C(=O)/C=C/c2ccc(OCc3ccccc3)cc2)cc1`, 8.70; to `CN(C)c1ccc(/C=C/C(=O)/C=C/c2ccc(Br)nc2)cc1`, 8.64.
Compound `CN(C)c1ccc(/C=C/C(=O)/C=C/c2ccccc2)cc1` gave a pKi of 8.92.
To `CN(C)c1ccc(/C=C/C(=O)/C=C/c2ccc(Br)s2)cc1` belongs 8.42.
To `CN(C)c1ccc(/C=C/C(=O)/C=C/c2ccc(Br)cc2)cc1` belongs 8.55; to `CN(C)c1ccc(/C=C/C(=O)/C=C/c2ccc(-c3ccc(Br)s3)s2)cc1`, 7.93; to `CNc1cccc(/C=C/C(=O)/C=C/c2ccc(N(C)C)cc2)c1`, 8.09.
With `CN(C)c1ccc(/C=C/C(=O)/C=C/c2ccc(Cl)nc2)cc1` the figure was 8.66.
As for `CN(C)c1ccc(/C=C/C(=O)/C=C/c2ccccc2OCc2ccccc2)cc1`, the pKi is 7.73.
With `Nc1ccc(/C=C/C(=O)/C=C/c2ccc(I)cc2)cc1` the figure was 8.15.
Regarding `COc1ccc(/C=C/C(=O)/C=C/c2ccc(N(C)C)cc2)cc1OC`, the pKi is 8.27.
To `O=C1/C(=C/c2ccccc2)CCC/C1=C\c1ccccc1` [2,6-DIBENZYLIDENECYCLOHEXANONE] belongs 6.15.
With `CN(C)c1ccc(/C=C/C(=O)/C=C/c2ccccn2)cc1` the figure was 7.64.
With `CNc1ccccc1/C=C/C(=O)/C=C/c1ccc(N(C)C)cc1` the figure was 5.58; with `CN(C)c1ccc(/C=C/C(=O)/C=C/c2ccc(F)cc2)cc1`, 8.43.
On to `CN(C)c1ccc(/C=C/C(=O)/C=C/c2cccs2)cc1`, for which the pKi was 8.28. The pKi values of the last two compounds are within 0.2 log units of each other.
To `CN(C)c1ccc(/C=C/C(=O)/C=C/c2ccc(C(=O)O)cc2)cc1` belongs 7.11.
In turn, `CN(C)c1ccc(/C=C/C(=O)/C=C/c2ccc(OCCOCCF)cc2)cc1` had a pKi of 8.36.
With `COc1cc(OC)c(/C=C/C(=O)/C=C/c2ccc(N(C)C)cc2)c(OC)c1`, the pKi was 7.41.
With `CN(C)c1ccc(/C=C/C(=O)/C=C/c2ccc(N)cc2)cc1` the figure was 8.43; with `O=C1/C(=C/c2ccc(Cl)cc2)CCC/C1=C\c1ccc(Cl)cc1`, 7.94; with `CN(C)c1ccc(/C=C/C(=O)/C=C/c2ccc(OC(c3ccccc3)(c3ccccc3)c3ccccc3)cc2)cc1`, 8.55.
With `Cc1ccc(/C=C/C(=O)/C=C/c2ccc(N(C)C)cc2)cc1` the figure was 8.89; with `CN(C)c1ccc(/C=C/C(=O)/C=C/c2ccc(C(F)(F)F)cc2)cc1`, 9.10; with `CN(C)c1ccc(/C=C/C(=O)/C=C/c2cccc(N)c2)cc1`, 7.86.
With `CN(C)c1ccc(/C=C/C(=O)/C=C/c2cccc(I)c2)cc1` the figure was 8.26; with `COc1cc(/C=C/C(=O)/C=C/c2ccc(N(C)C)cc2)cc(OC)c1OC`, 8.28; with `COc1ccc2cc(/C=C/C(=O)/C=C/c3ccc(N(C)C)cc3)ccc2c1`, 8.60.
The compound `CN(C)c1ccc(/C=C/C(=O)/C=C/c2cccc([N+](=O)[O-])c2)cc1` had a pKi of 8.40.
With `COc1ccc(/C=C/C(=O)/C=C/c2ccc(N(C)C)cc2)c(OC)c1` the figure was 8.55; with `CN(C)c1ccc(/C=C/C(=O)/C=C/c2ccc[nH]2)cc1`, 8.24; with `COc1cc(/C=C/C(=O)CC(=O)/C=C/c2ccc(O)c(OC)c2)ccc1O` [CURCUMIN], 7.30.
With `CN(C)c1ccc(/C=C/C(=O)/C=C/c2ccc(N(C)C)cc2)cc1` the figure was 8.57; with `CN(C)c1ccc(/C=C/C(=O)/C=C/c2ccco2)cc1`, 8.07; with `CCN(CC)c1ccc(/C=C/C(=O)/C=C/c2ccc(N(C)C)cc2)cc1`, 7.80.
With `CN(C)c1ccc(/C=C/C(=O)/C=C/c2cccc(N(C)C)c2)cc1` the figure was 8.10.
Turning to `CN(C)c1ccc(/C=C/C(=O)/C=C/c2ccc3c(c2)OCO3)cc1`, the pKi is 8.74.
To `COc1cc(/C=C/C(=O)/C=C/c2ccc(N(C)C)cc2)ccc1OCc1ccccc1` belongs 8.39; to `CNc1ccc(/C=C/C(=O)/C=C/c2ccc(N(C)C)cc2)cc1`, 8.54.
To `CN(C)c1ccc(/C=C/C(=O)/C=C/c2ccc(N(c3ccccc3)c3ccccc3)cc2)cc1` belongs 6.88; to `CN(C)c1ccc(/C=C/C(=O)/C=C/c2ccc3[nH]ccc3c2)cc1`, 8.38.
